In assay [1] the test system is Aspergillus niger. Briefly: Antifungal activity against Aspergillus niger using 1 x 10^5 spore/100 uL after 72 hrs by microdilution method. Type of assay: functional. (In general: Dilution methods test growth across graded concentrations, often in twofold steps.)
Assay [2] deals with Aspergillus flavus. As to the kind of experiment: Antifungal activity against Aspergillus flavus using 1 x 10^5 spore/100 uL after 72 hrs by microdilution method. In kind it is functional.
In assay [3] the test system is Aspergillus fumigatus. As to the kind of experiment: Antifungal activity against Aspergillus fumigatus using 1 x 10^5 spore/100 uL after 72 hrs by microdilution method. Type of assay: functional.
Assay [4] has as its system Trichoderma viride. As to the kind of experiment: Antifungal activity against Trichoderma viride using 1 x 10^5 spore/100 uL after 72 hrs by microdilution method. In kind it is functional.
Assay [5] in a line: Antifungal activity against Trichoderma reesei using 1 x 10^5 spore/100 uL after 72 hrs by microdilution method. Type of assay: functional. In short, it runs like this:
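Spores washed from malt agar cultures with sterile 0.85% saline plus 0.1% Tween 80, adjusted to about 1.0×10^5 per 100 µl well. Compounds from a 1 mg/ml DMSO stock were serially diluted in malt broth with inoculum in 96-well plates and incubated 72 h at 28 °C. MIC is the lowest concentration with no visible growth under a binocular microscope. DMSO served as negative control.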

The subject of assay [6] is Curvularia australiensis. As to the kind of experiment: Antifungal activity against Drechslera australiensis using 1 x 10^5 spore/100 uL after 72 hrs by microdilution method. Type of assay: functional.
The subject of assay [7] is Aspergillus niger. As to the kind of experiment: Antifungal activity against Aspergillus niger using 1 x 10^5 spore/100 uL assessed as 99.5% fungal killing of original inoculum after 72 hrs by microdilution method. Type of assay: functional.
Assay [8] relates to Aspergillus flavus. As to the kind of experiment: Antifungal activity against Aspergillus flavus using 1 x 10^5 spore/100 uL assessed as 99.5% fungal killing of original inoculum after 72 hrs by microdilution method. In kind it is functional.
The test system of assay [9] is Aspergillus fumigatus. Briefly: Antifungal activity against Aspergillus fumigatus using 1 x 10^5 spore/100 uL assessed as 99.5% fungal killing of original inoculum after 72 hrs by microdilution method. Type of assay: functional.
In assay [10] the test system is Trichoderma viride. As to the kind of experiment: Antifungal activity against Trichoderma viride using 1 x 10^5 spore/100 uL assessed as 99.5% fungal killing of original inoculum after 72 hrs by microdilution method. Type of assay: functional.
Assay [11] is described as follows: Antifungal activity against Trichoderma reesei using 1 x 10^5 spore/100 uL assessed as 99.5% fungal killing of original inoculum after 72 hrs by microdilution method. Type of assay: functional.
Assay [12] has as its system Curvularia australiensis. As to the kind of experiment: Antifungal activity against Drechslera australiensis using 1 x 10^5 spore/100 uL assessed as 99.5% fungal killing of original inoculum after 72 hrs by microdilution method. In kind it is functional.
Another assay deals with Bacillus cereus. Briefly: Antibacterial activity against Bacillus cereus using 1 x 10^4 CFU/ml inoculum after 24 hrs by microdilution method. In kind it is functional.
The test system of another assay is Bacillus subtilis. Briefly: Antibacterial activity against Bacillus subtilis using 1 x 10^4 CFU/ml inoculum after 24 hrs by microdilution method. Type of assay: functional.
A further assay has as its system Bacillus thuringiensis. Briefly: Antibacterial activity against Bacillus thuringiensis using 1 x 10^4 CFU/ml inoculum after 24 hrs by microdilution method. In kind it is functional.
For another assay, the system named is Staphylococcus aureus. Briefly: Antibacterial activity against Staphylococcus aureus using 1 x 10^4 CFU/ml inoculum after 24 hrs by microdilution method. Type of assay: functional.
A further assay concerns Escherichia coli. As to the kind of experiment: Antibacterial activity against Escherichia coli using 1 x 10^4 CFU/ml inoculum after 24 hrs by microdilution method. Type of assay: functional.
The next assay concerns Pseudomonas aeruginosa. As to the kind of experiment: Antibacterial activity against Pseudomonas aeruginosa using 1 x 10^4 CFU/ml inoculum after 24 hrs by microdilution method. Type of assay: functional.
The subject of a further assay is Salmonella typhi. Briefly: Antibacterial activity against Salmonella typhi using 1 x 10^4 CFU/ml inoculum after 24 hrs by microdilution method. Type of assay: functional, Salmonella enterica subsp. enterica serovar Typhi.

A value given as a limit tells only on which side of the number the result lay.

For `C/C(=N\NC(=O)C1=C(O)c2ccccc2S(=O)(=O)N1)c1ccc(O)cc1`, the MIC in the assay on Aspergillus niger [1] is above 100 ×10⁻² umol; with Aspergillus flavus [2], above 100 ×10⁻² umol; with Aspergillus fumigatus [3], above 100 ×10⁻² umol; in the assay on Trichoderma viride [4], above 100 ×10⁻² umol; in [5], above 100 ×10⁻² µmol; against Curvularia australiensis [6], above 100 ×10⁻² umol. For the same compound, the MIC turned out to be 4.8 ×10⁻² umol in the assay with Bacillus cereus; 4.9 ×10⁻² umol against Bacillus subtilis; 5 ×10⁻² umol with Bacillus thuringiensis; 19 ×10⁻² umol against Staphylococcus aureus; 21.3 ×10⁻² umol in the assay with Escherichia coli; 22.6 ×10⁻² umol with Pseudomonas aeruginosa. In the assay with Salmonella typhi, the MIC amounted to 25.2 ×10⁻² umol. Moreover, the MFC with Aspergillus niger [7] is above 200 ×10⁻² umol; in the assay on Aspergillus flavus [8] it was above 200 ×10⁻² umol; in the assay with Aspergillus fumigatus [9], above 200 ×10⁻² umol; in the assay with Trichoderma viride [10], above 200 ×10⁻² umol; in [11] it was above 200 ×10⁻² µmol; in the assay with Curvularia australiensis [12] it was above 200 ×10⁻² umol.
`C/C(=N\NC(=O)C1=C(O)c2ccccc2S(=O)(=O)N1C)c1cccc(O)c1`: the MIC was above 100 ×10⁻² umol with Aspergillus niger [1]; above 100 ×10⁻² umol against Aspergillus flavus [2]; above 100 ×10⁻² umol against Aspergillus fumigatus [3]; above 100 ×10⁻² umol against Trichoderma viride [4]; above 100 ×10⁻² µmol in assay [5]; above 100 ×10⁻² umol in the assay with Curvularia australiensis [6]. Moreover, the MIC against Bacillus cereus is reported as 4.2 ×10⁻² umol; with Bacillus subtilis, 4.5 ×10⁻² umol; in the assay with Bacillus thuringiensis, 4.3 ×10⁻² umol; against Staphylococcus aureus, 18.2 ×10⁻² umol; in the assay on Escherichia coli, 19.3 ×10⁻² umol; in the assay on Pseudomonas aeruginosa it was 21 ×10⁻² umol. In the assay with Salmonella typhi, the MIC was 23.1 ×10⁻² umol. Moreover, the MFC was above 200 ×10⁻² umol with Aspergillus niger [7]; above 200 ×10⁻² umol in the assay with Aspergillus flavus [8]; above 200 ×10⁻² umol with Aspergillus fumigatus [9]; above 200 ×10⁻² umol in the assay on Trichoderma viride [10]; above 200 ×10⁻² µmol in assay [11]; above 200 ×10⁻² umol in the assay with Curvularia australiensis [12].
With `C/C(=N\NC(=O)C1=C(O)c2ccccc2S(=O)(=O)N1)c1ccccc1O`, the MIC with Aspergillus niger [1] is above 100 ×10⁻² umol; against Aspergillus flavus [2], above 100 ×10⁻² umol; in the assay with Aspergillus fumigatus [3], above 100 ×10⁻² umol; against Trichoderma viride [4], above 100 ×10⁻² umol; in assay [5] it was above 100 ×10⁻² µmol; in the assay with Curvularia australiensis [6], above 100 ×10⁻² umol. In addition, the MIC against Bacillus cereus was found to be 4.2 ×10⁻² umol; against Bacillus subtilis, 4.4 ×10⁻² umol; in the assay on Bacillus thuringiensis it was 4.1 ×10⁻² umol; against Staphylococcus aureus, 17.8 ×10⁻² umol; in the assay on Escherichia coli, 19.9 ×10⁻² umol; against Pseudomonas aeruginosa it was 20.6 ×10⁻² umol. The compound further yielded an MIC against Salmonella typhi of 22.7 ×10⁻² umol. The MFC with Aspergillus niger [7] is above 200 ×10⁻² umol; with Aspergillus flavus [8], above 200 ×10⁻² umol; in the assay on Aspergillus fumigatus [9], above 200 ×10⁻² umol; with Trichoderma viride [10], above 200 ×10⁻² umol; in assay [11], above 200 ×10⁻² µmol; in the assay with Curvularia australiensis [12], above 200 ×10⁻² umol.
`C/C(=N\NC(=O)C1=C(O)c2ccccc2S(=O)(=O)N1)c1cccc(O)c1`: the MIC with Aspergillus niger [1] is above 100 ×10⁻² umol; in the assay with Aspergillus flavus [2], above 100 ×10⁻² umol; in the assay on Aspergillus fumigatus [3] it was above 100 ×10⁻² umol; against Trichoderma viride [4], above 100 ×10⁻² umol; in assay [5] it was above 100 ×10⁻² µmol; against Curvularia australiensis [6] it was above 100 ×10⁻² umol. Moreover, the MIC in the assay on Bacillus cereus is given as 4.5 ×10⁻² umol; with Bacillus subtilis it was 4.6 ×10⁻² umol; against Bacillus thuringiensis it was 4.4 ×10⁻² umol; against Staphylococcus aureus, 18.4 ×10⁻² umol; against Escherichia coli it was 19.7 ×10⁻² umol; against Pseudomonas aeruginosa it was 21.2 ×10⁻² umol. In the assay with Salmonella typhi, this compound came in with an MIC of 23.5 ×10⁻² umol. In addition, the MFC in the assay with Aspergillus niger [7] was above 200 ×10⁻² umol; with Aspergillus flavus [8], above 200 ×10⁻² umol; with Aspergillus fumigatus [9], above 200 ×10⁻² umol; in the assay with Trichoderma viride [10], above 200 ×10⁻² umol; in assay [11], above 200 ×10⁻² µmol; in the assay on Curvularia australiensis [12], above 200 ×10⁻² umol.
Consider `COc1ccc(/C(C)=N/NC(=O)C2=C(O)c3ccccc3S(=O)(=O)N2C)cc1`, for which the MIC worked out at 87.2 ×10⁻² umol in the assay with Aspergillus niger [1]; 86.1 ×10⁻² umol with Aspergillus flavus [2]; 77.6 ×10⁻² umol in the assay with Aspergillus fumigatus [3]; 79.2 ×10⁻² umol in the assay with Trichoderma viride [4]; 78.9 ×10⁻² µmol in assay [5]; 80 ×10⁻² umol in the assay on Curvularia australiensis [6]. Further, the MIC against Bacillus cereus is listed as 7.9 ×10⁻² umol; against Bacillus subtilis, 7.6 ×10⁻² umol; with Bacillus thuringiensis, 7.8 ×10⁻² umol; in the assay with Staphylococcus aureus, 26.3 ×10⁻² umol; against Escherichia coli it was 27.9 ×10⁻² umol; with Pseudomonas aeruginosa, 29.2 ×10⁻² umol. Besides, the MIC in the assay on Salmonella typhi was determined as 32.4 ×10⁻² umol. For the same compound, the MFC in the assay with Aspergillus niger [7] is 180.7 ×10⁻² umol; in the assay with Aspergillus flavus [8], 170 ×10⁻² umol; with Aspergillus fumigatus [9], 149.5 ×10⁻² umol; in the assay on Trichoderma viride [10] it was 158.4 ×10⁻² umol; in [11] it was 158 ×10⁻² µmol; in the assay with Curvularia australiensis [12], 159.9 ×10⁻² umol.
In the case of `C/C(=N\NC(=O)C1=C(O)c2ccccc2S(=O)(=O)N1C)c1ccccc1Cl`, the MIC was determined as 88.6 ×10⁻² umol with Aspergillus niger [1]; 87.1 ×10⁻² umol in the assay with Aspergillus flavus [2]; 76.1 ×10⁻² umol with Aspergillus fumigatus [3]; 66.5 ×10⁻² umol against Trichoderma viride [4]; 61.1 ×10⁻² µmol in assay [5]; 63.6 ×10⁻² umol with Curvularia australiensis [6]. Moreover, the MIC in the assay with Bacillus cereus is recorded as 10.8 ×10⁻² umol; against Bacillus subtilis, 11 ×10⁻² umol; with Bacillus thuringiensis, 12 ×10⁻² umol; against Staphylococcus aureus, 30.7 ×10⁻² umol; against Escherichia coli, 31.7 ×10⁻² umol; against Pseudomonas aeruginosa it was 32.6 ×10⁻² umol. Further, the MFC in the assay with Aspergillus niger [7] came to 167.9 ×10⁻² umol; in the assay on Aspergillus flavus [8], 170.2 ×10⁻² umol; with Aspergillus fumigatus [9], 144.6 ×10⁻² umol; in the assay on Trichoderma viride [10] it was 133.1 ×10⁻² umol; in [11], 119 ×10⁻² µmol; in the assay with Curvularia australiensis [12], 126.5 ×10⁻² umol.
As to `C/C(=N\NC(=O)C1=C(O)c2ccccc2S(=O)(=O)N1)c1ccc(Cl)cc1`, the MIC was 82.9 ×10⁻² umol in the assay on Aspergillus niger [1]; 81.9 ×10⁻² umol with Aspergillus flavus [2]; 72.7 ×10⁻² umol against Aspergillus fumigatus [3]; 67.3 ×10⁻² umol with Trichoderma viride [4]; 62.5 ×10⁻² µmol in assay [5]; 64.4 ×10⁻² umol in the assay with Curvularia australiensis [6]. The MIC against Bacillus cereus turned out to be 11.7 ×10⁻² umol; against Bacillus subtilis, 12.5 ×10⁻² umol; against Bacillus thuringiensis, 12.3 ×10⁻² umol; in the assay on Staphylococcus aureus, 30.8 ×10⁻² umol; with Escherichia coli, 31.2 ×10⁻² umol; against Pseudomonas aeruginosa it was 32.4 ×10⁻² umol. Moreover, the MFC is 145.4 ×10⁻² umol in the assay on Aspergillus niger [7]; 163 ×10⁻² umol with Aspergillus flavus [8]; 140.1 ×10⁻² umol in the assay with Aspergillus fumigatus [9]; 114.7 ×10⁻² umol in the assay on Trichoderma viride [10]; 125 ×10⁻² µmol in assay [11]; 130.5 ×10⁻² umol with Curvularia australiensis [12].
As for `C/C(=N\NC(=O)C1=C(O)c2ccccc2S(=O)(=O)N1C)c1ccc(Cl)cc1`, the MIC came out at 82 ×10⁻² umol in the assay on Aspergillus niger [1]; 81.7 ×10⁻² umol in the assay with Aspergillus flavus [2]; 72.6 ×10⁻² umol with Aspergillus fumigatus [3]; 67.2 ×10⁻² umol against Trichoderma viride [4]; 62.2 ×10⁻² µmol in [5]; 64.3 ×10⁻² umol in the assay on Curvularia australiensis [6]. Further, the MIC amounted to 11 ×10⁻² umol against Bacillus cereus; 11.6 ×10⁻² umol with Bacillus subtilis; 12.3 ×10⁻² umol in the assay with Bacillus thuringiensis; 30.9 ×10⁻² umol in the assay with Staphylococcus aureus; 31 ×10⁻² umol against Escherichia coli; 32.3 ×10⁻² umol against Pseudomonas aeruginosa. Besides, the MFC is 166.4 ×10⁻² umol with Aspergillus niger [7]; 162.3 ×10⁻² umol with Aspergillus flavus [8]; 143.6 ×10⁻² umol in the assay with Aspergillus fumigatus [9]; 134.4 ×10⁻² umol in the assay on Trichoderma viride [10]; 124 ×10⁻² µmol in assay [11]; 128.6 ×10⁻² umol in the assay with Curvularia australiensis [12].

The record behind these values is ChEMBL document CHEMBL1781892, “Microwave assisted synthesis and structure-activity relationship of 4-hydroxy-N'-[1-phenylethylidene]-2H/2-methyl-1,2-benzothiazine-3-carbohydrazide 1,1-dioxides as anti-microbial agents” (2011).
